From ChEMBL document CHEMBL1221219, “Selective blockade of 2-arachidonoylglycerol hydrolysis produces cannabinoid behavioral effects” (Nat Chem Biol, 2009) come the findings set out here.

Activity calls are given as the source filed them. No cut-off for these calls is given here.

Assay [1] deals with T1, Diacylglycerol lipase-alpha (Homo sapiens) (UniProt Q9Y4D2).
T1 sequence (whole entry): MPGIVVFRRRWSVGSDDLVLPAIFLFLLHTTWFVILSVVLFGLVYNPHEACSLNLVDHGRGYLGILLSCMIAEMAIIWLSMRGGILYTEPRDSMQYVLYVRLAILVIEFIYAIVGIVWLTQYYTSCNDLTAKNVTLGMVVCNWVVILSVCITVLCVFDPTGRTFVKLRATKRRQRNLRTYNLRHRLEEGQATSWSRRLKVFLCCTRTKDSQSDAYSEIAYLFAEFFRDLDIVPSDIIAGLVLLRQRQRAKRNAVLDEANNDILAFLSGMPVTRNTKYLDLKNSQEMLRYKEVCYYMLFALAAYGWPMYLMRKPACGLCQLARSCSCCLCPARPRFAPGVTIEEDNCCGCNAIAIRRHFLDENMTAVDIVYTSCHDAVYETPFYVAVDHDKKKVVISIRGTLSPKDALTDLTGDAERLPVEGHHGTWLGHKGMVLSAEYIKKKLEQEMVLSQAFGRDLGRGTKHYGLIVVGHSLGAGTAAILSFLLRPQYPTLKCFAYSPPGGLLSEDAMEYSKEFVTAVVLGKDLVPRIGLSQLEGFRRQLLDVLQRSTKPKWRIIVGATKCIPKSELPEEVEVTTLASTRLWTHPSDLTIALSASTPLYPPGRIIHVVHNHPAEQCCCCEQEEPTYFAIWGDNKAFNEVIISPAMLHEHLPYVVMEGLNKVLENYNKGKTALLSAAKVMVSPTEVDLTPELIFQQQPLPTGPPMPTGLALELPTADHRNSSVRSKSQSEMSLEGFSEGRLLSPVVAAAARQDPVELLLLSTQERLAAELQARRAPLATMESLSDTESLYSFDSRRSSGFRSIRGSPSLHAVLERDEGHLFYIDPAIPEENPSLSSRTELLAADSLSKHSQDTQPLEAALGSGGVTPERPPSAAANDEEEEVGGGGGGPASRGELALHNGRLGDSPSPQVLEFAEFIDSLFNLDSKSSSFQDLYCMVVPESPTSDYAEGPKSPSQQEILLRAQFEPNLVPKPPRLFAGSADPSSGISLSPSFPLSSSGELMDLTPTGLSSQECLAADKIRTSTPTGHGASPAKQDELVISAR
Briefly: Inhibition of recombinant DAGLalpha expressed in HEK293 cells assessed as hydrolysis of 1-stearoyl-2-arachidonoyl-glycerol to 2-AG at 10 uM after 30 mins by LC-MS method. The assay is classed as cell-based.

Assay [2] relates to Mus musculus. Briefly: Inhibition of FAAH in C57B1/6J mouse brain membrane at 4 mg/kg, ip after 4 hrs by competitive activity-based protein profiling method relative to control. The assay is classed as functional. The conditions noted are these: route intraperitoneal. Put shortly:
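Male C57Bl/6J mice (6-8 weeks, 20-26 g) given inhibitor i.p. in 4:1 v/v PEG300:Tween80 at 4 ul g^-1 (4-40 mg kg^-1); vehicle controls. Brain membrane proteomes (1 mg ml^-1 in PBS) labelled with FP-rhodamine (2 μM) for 30 min at room temperature. Readout by SDS-PAGE and in-gel fluorescence scanning, compared with vehicle.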

In assay [3] the test system is Mus musculus. Briefly: Inhibition of CTHA in C57B1/6J mouse brain membrane at 16 mg/kg, ip after 4 hrs by competitive activity-based protein profiling-MudPIT method. The assay is classed as functional, organism-based. More on the design: dose 16 mg/kg. Put shortly:
(§1)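 Mice were dosed 16 mg kg^-1 i.p. or vehicle and killed at 4 h. Brain membrane proteomes were labelled with FP-biotin, avidin-enriched, trypsin-digested on bead, analysed by multidimensional LC-MS and identified by SEQUEST.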

Assay [4] deals with Mus musculus. The assay is described as follows: Inhibition of LPL1 in C57B1/6J mouse brain membrane at 16 mg/kg, ip after 4 hrs by competitive activity-based protein profiling-MudPIT method. Format: functional, organism-based. More on the design: dose 16 mg/kg. Put shortly:
(§2)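 After i.p. dosing in 4:1 PEG300:Tween80, male C57Bl/6J mice were killed at 4 h. Brain membrane proteomes from treated and vehicle mice were labelled with FP-biotin. Labelled proteins were enriched on avidin, digested on-bead with trypsin and analysed by multidimensional LC-MS. Proteins were identified by SEQUEST, and dosed samples were compared with vehicle.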

Assay [5] deals with Mus musculus. Briefly: Inhibition of 2210412D01 gene in C57B1/6J mouse brain membrane at 16 mg/kg, ip after 4 hrs by competitive activity-based protein profiling-MudPIT method. Format: functional, organism-based. Also on record: dose 16 mg/kg. Put shortly:
as §1

Assay [6] concerns Mus musculus. Briefly: Inhibition of PAFAH-1Bb in C57B1/6J mouse brain membrane at 16 mg/kg, ip after 4 hrs by competitive activity-based protein profiling-MudPIT method. Format: functional, organism-based. Also on record: dose 16 mg/kg. Put shortly:
as §2

For assay [7], the system named is Mus musculus. Briefly: Change in oleic acid in intraperitoneally dosed C57B1/6J mouse brain by LC-MS. Format: functional, organism-based. Put shortly: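 Male C57Bl/6J mice given 4, 8, 16 or 40 mg kg^-1 i.p. in 4:1 PEG300:Tween80 at 4 μl g^-1, or vehicle, and killed after 4 h. Whole-brain lipids were quantified by LC-MS.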
Assay [8] has as its target T2, Monoglyceride lipase (Mus musculus) (UniProt O35678).
T2 sequence (whole entry): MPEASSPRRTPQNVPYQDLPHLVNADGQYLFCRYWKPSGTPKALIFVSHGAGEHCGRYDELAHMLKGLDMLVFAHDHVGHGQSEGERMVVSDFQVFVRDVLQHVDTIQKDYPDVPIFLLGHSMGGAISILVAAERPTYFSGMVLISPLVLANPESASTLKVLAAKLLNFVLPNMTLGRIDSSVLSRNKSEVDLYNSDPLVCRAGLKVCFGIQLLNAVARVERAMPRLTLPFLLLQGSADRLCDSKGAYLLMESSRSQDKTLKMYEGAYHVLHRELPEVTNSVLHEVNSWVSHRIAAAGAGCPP
As to conditions: C57B1/6J, Brain, Membrane, 50 nM.

One may read the inhibition in vivo as the share of the control response that was lost under treatment. Turning to `O=C(Oc1ccc([N+](=O)[O-])cc1)N1CCC(C(O)(c2ccc3c(c2)OCO3)c2ccc3c(c2)OCO3)CC1`, the inhibition result (in assay [1]; with Mus musculus [3]; with Mus musculus [4]; in the assay with Mus musculus [5]; in the assay on Mus musculus [6]) was “inactive” throughout. In the assay on Mus musculus [2], this molecule showed an inhibition in vivo at 4 mg/kg of less than 20%. In addition, the outcome with Mus musculus [7] was inactive. Besides, the inhibition entry in assay [8] was “Active”.
